From ChEMBL document CHEMBL4513216, “Probing the Open Global Health Chemical Diversity Library for Multistage-Active Starting Points for Next-Generation Antimalarials” (ACS Infect Dis, 2020)

Test: Toxicity liver stage against HepG2, at 10uM
Format: cell-based
Set-up: test concentration 10 uM, cell line HepG2-A16-CD81EGFP
Conditions: human, HepG2-A16-CD81EGFP cells; read-out: INHIBITION
Procedure, shortened: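 Uninfected HepG2-A16-CD81EGFP cells, 3 × 10^3 per well, 1536-well, plated on prespotted compound at 10 μM final, parasite-free screening media added to match infected plates; puromycin 10 μM positive, DMSO 0.5% negative; run in parallel with 48 h PbLuc assay at 37 °C, 5% CO2; viability by CellTiter-Glo luminescence, normalized to controls.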

| Compound | cytotoxicity at 10 µM [%] |
| --- | --- |
| O=C(Nc1ccccc1C(=O)NCCN1CCOCC1)c1ccco1 | -0.972 |
| CC(C)N1CCOC[C@H]1c1nc(C(C)(C)C)c[nH]1 | -1.99 |
| c1cc(-c2c[nH]c([C@@H]3COCCN3CC3CC3)n2)ccn1 | 6.82 |
| CC(C)c1nnc(NC(=O)CSCc2cc(=O)n3ccccc3n2)s1 | 2.08 |
| CN1CCN(CCCNC(=O)CCc2nc3cc(Br)cnc3[nH]2)CC1 | -124 |
| COc1cccc2c1ccn2CCNC(=O)CCNc1ncccn1 | -6.27 |
| O=C(NCCC(O)c1cccs1)c1ccco1 (stereo unspecified) | -14.7 |
| CC(C)NC(=O)NCCn1nc(C(F)(F)F)n(C)c1=O | -0.173 |
| O=C(NCCn1cnc(C2CCCC2)cc1=O)c1ccc(=O)[nH]n1 | -0.895 |
| COC(=O)c1sccc1S(=O)(=O)NCCc1ccoc1 | 2.6 |
| O=C(c1ccoc1)N1CCC2(C1)CN(c1nccs1)C2 | 1.07 |
| Cc1noc([C@H]2COC[C@H]3CN(C(=O)Cc4cccc(F)c4)C[C@H]32)n1 | 6.93 |
| Cc1cccc(N2CCCC3(C2)CN(c2nncs2)CCO3)c1 (stereo unspecified) | 9 |
| CCO[C@H]1CO[C@@]2(CCCN(C(=O)c3ccc(OC)c(F)c3)C2)C1 | 5.69 |
| NCCc1c(-c2ccc(F)cc2)[nH][nH]c1=O | -1.3 |
| COc1ccccc1-n1c(O)cc(C)c(C#N)c1=O | 2.74 |
| COc1ccc(Br)c(C(=O)NCC2CCN(S(=O)(=O)C3CC3)CC2)c1 | -24.3 |
| CN1[C@@H](C(=O)NCC2CC2)C[C@@H]2CN(Cc3ccco3)C[C@@H]21 | 4.68 |
| CC(C)N(C)C(=O)C1=NOC2(CCN(C(=O)c3ccccn3)C2)C1 (stereo unspecified) | -13.4 |
| O=C(CCn1cc(Cl)cn1)Nc1nncs1 | -9.61 |
| c1ccc(CCN2CCCC(c3ccnc4nccn34)C2)cc1 (stereo unspecified) | 4.22 |
| Nc1c(C(=O)C2CCCN(C(=O)C3CC3)C2)cnn1-c1ccc(F)cc1 (stereo unspecified) | 6.12 |
| O=C(N[C@@H]1CC[C@@H](N2CCOCC2)[C@@H]1O)c1cnn2cccnc12 | -27.1 |

| Compound | cytotoxicity at 10 µM [%] |
| --- | --- |
| O=C(c1n[nH]cc1Cl)N1CCCC(n2nnc3cc(F)ccc32)C1 (stereo unspecified) | -8.55 |
| Cc1nn(C)cc1CN1CCc2nc(-c3cccnc3)nc(O)c2C1 | 22.5 |
| CC(C)N1CCC(Cc2cncc(-c3ccccc3C(=O)O)n2)CC1 | 0.822 |
| Cc1ccc(S(=O)(=O)N2CCN(CCC(N)=O)CC2)s1 | -9.88 |
| Cc1ccc(F)c2c1CCCN2Cc1cc(=O)n(C)c(=O)n1C | 13.6 |
| O=C(Nc1cccnc1N1CCSCC1)c1ccc2c(c1)CCC2 | -2.03 |
| Cc1cc(-n2c(C)cn(CN(C)C3CCS(=O)(=O)C3)c2=O)no1 (stereo unspecified) | -0.872 |
| CN(C)CCN(Cc1ccc(F)cc1)C(=O)c1ccn(C)c(=O)c1 | -4.62 |
| CC(C)(C)CNC(=O)c1ccc(C(=O)O)nc1 | 10.4 |
| CCc1noc(CN2CCOC3(CCCC3)C2)n1 | -3.54 |
| Cc1ccc(CNC(=O)Nc2nnc(C(C)C)s2)n1C | -10 |
| O=C(NCc1cccnc1-n1cncn1)c1cc(Cl)ccn1 | -3.76 |
| COc1ccccc1CCNC(=O)N(C)C(C)CS(C)(=O)=O (stereo unspecified) | -48.8 |
| CC(C)N(C(=O)Cn1nc2n(c1=O)CCCCC2)C1CCC1 | -7.62 |
| CN(Cc1ccccc1)c1ccc(C(F)(F)F)cn1 | 10.2 |
| CCS(=O)(=O)CC(=O)Nc1c(C)cnn1Cc1cc(F)ccc1F | -4.96 |
| CCOCCNC(=O)c1cc(Br)c2c(c1)OCCO2 | 1.41 |
| Cc1nc(CN2CCC(CNC(=O)C3(C#N)CCCC3)CC2)oc1C | 1.29 |
| CCCOc1cc(C)ccc1NC(=O)NCCNC(=O)C(C)C | 8.31 |
| CCOC(C)c1noc(CN2CCN(Cc3cccc(F)c3)CC2)n1 (stereo unspecified) | 7.66 |
| COc1ccccc1N1CCCC(Nc2ncccn2)C1=O (stereo unspecified) | 4.96 |
| Cc1cc(F)cc(S(=O)(=O)NC(=O)CCc2cncc(F)c2)c1 | 7.78 |
| CN(Cc1cscn1)C1CCN(C(=O)OC(C)(C)C)CC1 | -3.76 |

| Compound | cytotoxicity at 10 µM [%] |
| --- | --- |
| CC(C)N1CCC(Nc2ccn(Cc3ccccn3)n2)C1=O (stereo unspecified) | -2.43 |
| Cc1nnc2ccc(C(=O)N3CCSC(C)(C)C3)cn12 | -3.54 |
| CCC(C)NC(=O)c1ccc(NC(=O)CCc2ccncc2)c(C)c1 (stereo unspecified) | 4.31 |
| O=C(c1cc2ccccc2o1)N1CCN(Cn2cc(Cl)cn2)CC1 | 9.31 |
| Cc1cc(C)cc(C(=O)NCCCC2(C3OCCO3)CCOCC2)c1 | 9.4 |
| c1ccn2c(C3CCCN3Cc3nc(C4CC4)no3)nnc2c1 (stereo unspecified) | -2.59 |
| COC1CCN(C(=O)c2nn(-c3ccc(C(C)C)cc3)cc2O)CC1 | -42.9 |
| Cc1nc(CN2C(=O)CC[C@@H]3[C@H]2CCN3C(=O)NC2CC2)cs1 | 9.37 |
| Cc1nc2cc(C(=O)N3C[C@@H](NS(C)(=O)=O)[C@H](C(C)C)C3)ccc2[nH]1 | -4.47 |
| CC(=O)NC1CCN(c2ncnc3c2c(C)nn3C)C1 (stereo unspecified) | -2.78 |
| Cc1ccnc(N2Cc3cnn(Cc4ccc(F)cc4)c3C2)n1 | 3.59 |
| CCC(C)N(Cc1ccncc1)Cc1ccccc1Cn1cccn1 (stereo unspecified) | -44.4 |
| Cc1cc(N2CCC(c3ncc[nH]3)CC2)cc(C)n1 | -1.95 |
| CC(=O)NCCc1ncnn1-c1ccc(F)c(Cl)c1 | -15 |
| CCC(c1nc(C(C)C)nn1-c1ccccn1)n1cccn1 (stereo unspecified) | 5.66 |
| CCn1nc(C)cc1C(=O)N1C[C@@H](CN(C)C)[C@@H](CO)C1 | 3.3 |
| C[C@@H]1CN(S(=O)(=O)N2CCOCC2)C[C@@]1(O)C1CC1 | 5.91 |
| Cc1cc(CN[C@H](C(N)=O)[C@@H](C)O)c(C)s1 | 9.5 |
| COCCCN1C(=O)CC[C@H]2CN(Cc3ncc[nH]3)CC[C@H]21 | -0.462 |
| CCCc1nc(N2CCCN(c3ccncc3)CC2)c2cnn(C)c2n1 | -2.47 |
| Cc1cnn(CC(=O)N2CCC3(CCC(=O)N(C4CCCC4)C3)CC2)c1 | 3.03 |
| Cc1n[nH]c(C)c1CCC(=O)NCC1CCCN(C2CCCC2)C1 (stereo unspecified) | -6.32 |
| CCCN(Cc1ccc(S(=O)(=O)NC)cc1)Cc1ccccc1OC | -0.89 |

| Compound | cytotoxicity at 10 µM [%] |
| --- | --- |
| O=C(c1ccc(-c2cccc3c2CCNC3)o1)N1CCOCC1 | 3.34 |
| OC1CCN(c2ccnc(NCCc3ccccc3Cl)n2)CC1 | 16.5 |
| CCNc1ncc(C(=O)NC(CCN(C)C)c2ccccc2)cn1 (stereo unspecified) | 4.8 |
| CC(Cn1cccn1)C(=O)N1CCC(NS(C)(=O)=O)CC1 (stereo unspecified) | -8.34 |
| c1ccc(-c2ncc(CN3CCCCC3CCn3cccn3)cn2)nc1 (stereo unspecified) | -3.34 |
| Cc1cnc(N)nc1NCCSCc1[nH]cnc1C | 4.34 |
| COc1cc(N2CCC(c3nccn3Cc3cccnc3)CC2)ncn1 | -4.4 |
| O=C(NC1CCCCC1)N1C[C@H]2CN(c3cnccn3)C[C@@]2(C(=O)O)C1 | 13.7 |
| CCc1noc(C)c1C(=O)N1CCCCC1Cn1cc(C)cn1 (stereo unspecified) | 10.8 |
| OCCn1nccc1C1CCN(CCOc2ccc(Cl)cc2)CC1 | -4.68 |
| COc1ccc(OCCN(C)Cc2nc3c(cnn3C)c(=O)[nH]2)cc1 | -4.03 |
| COc1cccc(C(=O)NS(=O)(=O)c2cccc(C#N)c2)c1 | -6.12 |
| COc1cccc(CNCc2c(C)nn(C)c2N(C)C)c1 | -2.51 |
| Cc1cc(CN2CCN(C(=O)NC(C)c3cccs3)CC2)on1 (stereo unspecified) | -7.72 |
| Cc1cc(C)n(CC2CCCN2C(=O)c2ccc(N(C)C)nn2)n1 (stereo unspecified) | 1.53 |
| Cc1nc(C)n(CC2CCCN(CCc3ccccc3)C2)n1 (stereo unspecified) | -3.12 |
| CCOc1cccc2c1OCC(C(=O)NS(=O)(=O)c1ccc(Br)s1)=C2 | -11.6 |
| O=C(CCC1CCCO1)NCc1ccnc(-n2cccn2)c1 (stereo unspecified) | -14.6 |
| O=C(CCc1cccs1)N1CCC(Nc2cccnn2)CC1 | -10.5 |
| Cc1nc(C2CCCN(C(=O)c3ccc(OCC4CC4)cc3)C2)no1 (stereo unspecified) | -7.69 |
| CCc1nnc2n1CCN(Cc1ccc(C(=O)N3CCCC3)cc1)C2 | -3.29 |
| CC(C)(C)C(=O)NS(=O)(=O)c1ccc(C#N)cc1C(F)(F)F | -7.52 |
| CCC(NC(=O)c1ccco1)c1ccccc1OCC(=O)N1CCCC1 (stereo unspecified) | 4.9 |

| Compound | cytotoxicity at 10 µM [%] |
| --- | --- |
| O=C(O)c1cc(S(=O)(=O)N2CCOc3ccccc32)ccc1F | -2.94 |
| CC(=O)N(Cc1noc(C2CC2)n1)C1CCN(Cc2ccncc2)C1 (stereo unspecified) | -13.8 |
| Cc1nn(C)c(C)c1CC(=O)N1CCC(N(C)c2cccnn2)CC1 | -3.33 |
| Cc1nn(CC(=O)N2CCC(Nc3cccnn3)CC2)c(C)c1Cl | -12 |
| OC(CN1CCCCCCC1)c1ccc(F)cc1 (stereo unspecified) | -10.4 |
| CC(NC(=O)NCCCn1ccnc1)c1ccc2c(c1)CCC(=O)N2 (stereo unspecified) | -4.74 |
| Cn1cc(C2CCCN2C(=O)Cc2n[nH]c3ccccc23)cn1 (stereo unspecified) | 2.56 |
| Cc1cnn(CC2CCCN2Cc2nc3ccccc3n2C)c1 (stereo unspecified) | -14.5 |
| Cc1cc(C)n(CC2CCCCN2C(=O)c2cnn(C)c2)n1 (stereo unspecified) | 6.79 |
| COc1cccc(COCC(=O)N2CCCC(n3ccnc3)C2)c1 (stereo unspecified) | -8.38 |
| OCC1CCCN1c1cc(NCc2ccc(Cl)s2)ncn1 (stereo unspecified) | -2.96 |
| Cn1cncc1CN1CCC(O)(Cn2nc(-c3cccs3)oc2=O)CC1 | -5.46 |
| COCC(=O)N1CCn2c(COc3cccnc3)cnc2C1C (stereo unspecified) | 2.14 |
| Cc1ncsc1C(=O)NCCn1nc(C2CCNC2)c2cccnc21 (stereo unspecified) | -0.98 |
| CN(C)C(=O)CN1CCn2cc(Cn3cccn3)nc2C1 | 4.96 |
| COCc1ccc(CN2CCC(O)(Cn3ccc4ncccc43)CC2)o1 | 4.45 |
| O=C(Cc1ccccn1)N1CCc2ncnc(NC3CCC3)c2CC1 | 3.25 |
| c1cnc2c(c1)cc([C@@H]1CCCO1)n2CCN1CCCCC1 | -25.9 |
| COc1ccc(/C=C/CN2C[C@@H]3CC[C@H]2CN(S(=O)(=O)N(C)C)C3)cc1 | -2.72 |
